Consider seven molecules from PMC9186316 (Toxicological Sciences, 2019).

Series [1] relates to uterus weight response. Also noted: species or system rat. Particulars: predicted and in vivo BMDL50 to BMDU50, rats. In outline:
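Generic rat PBK models used for reverse dosimetry of MCF-7 proliferation and YES concentration-response data. In vitro concentrations corrected for unbound fraction (RED in assay medium and rat serum; 10% FBS medium taken as half the 5% FBS fub), then converted to blood concentrations and dose levels. Literature uterotrophic data: absolute uterus weight increase, not body-weight normalised. BMR 50% over control; BMD50 with 95% BMDL50–BMDU50.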

Series [2] can be described thus: Generic PBK model evaluation: predicted versus reported Cmax in rat blood. Particulars: oral administration, rats. In a few lines: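 The generic PBK model predicted parent-compound blood concentration–time curves after single oral dosing in rats, using partition coefficients calculated from log Pow and hepatic clearance from rat liver S9. Doses matched those of the published in vivo kinetic studies. Predicted Cmax was compared with literature blood data, and the difference was expressed as a fold value.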

Series [3] is described as follows: Rapid equilibrium dialysis, fraction unbound in rat serum. It counts as in vitro ADME. Particulars: for recovery: rat serum; for fraction unbound: serum.
The format of series [4] is in vitro ADME. Particulars: bovine; for recovery: in vitro MCF-7 proliferation assay medium containing 5% FBS; for fraction unbound: in vitro proliferation assay medium with 5% FBS.
Series [5] is described as follows: Hepatic clearance by substrate depletion in rat liver S9. It counts as in vitro ADME. Particulars: Sprague-Dawley, liver S9, pH 7.4. In outline: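 Rat liver S9 (pooled, male or female Sprague-Dawley, 0.5 mg/ml) was incubated with 3 µM substrate (added from a 100-fold DMSO stock). Sampling ran 0–90 min against cofactor-free controls, with UPLC quantification. CLint came from the linear part of ln(Ccompound/Ccontrol) versus time. Triplicates, 3 independent studies.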

Like-named read-outs stand apart in the source and are kept apart here.

`C[C@]12CC[C@@H]3c4ccc(O)cc4CC[C@H]3[C@@H]1CC[C@@H]2O` [E2, 17β-estradiol]: in series [1], the “Potency comparison from BMD50 values (Figure 8)” value (“Potency comparison” below) was “most potent”.
In the case of `O=c1oc2cc(O)ccc2c2oc3cc(O)ccc3c12` [COU, coumestrol], the “Difference in Cmax between the model predictions and the in vivo kinetic data” value in series [2] is 2.2 fold. The recovery in series [3] was 82%; in series [4] it was 79%. In addition, the values for the fraction unbound in series [3] and in series [4] were 0.35 ± 0.07 and 0.69 ± 0.034, respectively.
With `C#C[C@]1(O)CC[C@H]2[C@@H]3CCc4cc(O)ccc4[C@H]3CC[C@@]21C` [EE2, 17α-ethinylestradiol], the “Potency comparison” value in series [1] was “most potent”. Further, in series [3], the recovery was 80% and the fraction unbound (commonly free concentration divided by total concentration) is 0.46 ± 0.03. Also, in series [4], the recovery worked out at 86% and the fraction unbound worked out at 0.72 ± 0.18.
Regarding `CC(C)(c1ccc(O)cc1)c1ccc(O)cc1` [BPA, bisphenol A], the “Potency comparison” value in series [1] is reported as “least potent”.
As to `CC/C(=C(/CC)c1ccc(O)cc1)c1ccc(O)cc1` [DES, Diethylstilbestrol], the “Potency comparison” value in series [1] is “most potent”. Besides, in series [3], the recovery was 77% and the fraction unbound came to 0.48 ± 0.08. Besides, in series [4], the recovery worked out at 79% and the unbound share (fraction unbound) was found to be 0.74 ± 0.02.
On to `COc1ccc(C(c2ccc(OC)cc2)C(Cl)(Cl)Cl)cc1` [MXC, methoxychlor], for which the recovery in series [3] was 76%; in series [4], 77%. In addition, the fraction unbound stood at 0.27 ± 0.04 in series [3] and 0.73 ± 0.29 in series [4]. In addition, the microsomal CLint (commonly a measure of how fast metabolising enzymes remove a compound, apart from limits set by blood flow) at 3 µM in series [5] (female) was found to be 313 ± 5 µL/min/mg; in series [5] (male), 448 ± 8 µL/min/mg.
In series [3], `O=c1c(-c2ccc(O)cc2)coc2cc(O)cc(O)c12` [GEN, genistein] returned a recovery of 83% and a fraction unbound of 0.07 ± 0.02. In series [4], this molecule yielded a recovery of 88% and a fraction unbound of 0.8 ± 0.04.
